Activity calls are given as the source filed them. The calls are words filed in the database; no cut-off is given here.
These compounds were tested on B16 (assay: Induction of melanogenesis in mouse B16 2F2 cells assessed as intracellular melanin content up to 10 uM after 3 days). Settings: not given.
Format: functional, cell-based
Method in brief: (§1)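 Aliquots of 1 × 10^5 B16 2F2 cells in 1 mL incubated 3 days (72 h) across a triterpene concentration range, including 1.0 and 10 µM. Intracellular melanin content measured per previously described method. ED50 derived from dose-response curves of melanogenesis up-regulation.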
`CC1(C)CC[C@]2(C(=O)O)CC[C@]3(C)C(=CC[C@@H]4[C@@]5(C)CC[C@H](O)C(C)(C)[C@@H]5CC[C@]43C)[C@@H]2C1` [OLEANOLIC_ACID] was tested, and the Activity was “inactive”.
`C[C@H]1[C@H](C)CC[C@]2(C(=O)O)CC[C@]3(C)C(=CC[C@@H]4[C@@]5(C)CC[C@H](O)C(C)(C)[C@@H]5CC[C@]43C)[C@H]12` [URSOLIC ACID] was tested, and the Activity was “inactive”.

These compounds were tested on B16 (assay: Induction of apoptosis in mouse B16 2F2 cells assessed as condensation and fragmentation of nuclei at 10 uM after 48 hrs by Hoechst 33258 staining based fluorescence microscopy). Settings: not given.
Format: functional
Method in brief: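 B16 2F2 cells held with or without triterpene at 10 µM for 48 h, collected, washed in PBS, fixed in 1% glutaraldehyde, then stained 30 min with 50 µM Hoechst 33258. Nuclear condensation/fragmentation scored by fluorescence microscopy, apoptotic cells counted manually on at least 200 cells.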
With `C=C(C)[C@@H]1CC[C@]2(C=O)CC[C@]3(C)[C@H](CC[C@@H]4[C@@]5(C)CC[C@H](O)C(C)(C)[C@@H]5CC[C@]43C)[C@@H]12` [BETULINALDEHYDE] the Activity was 70.4%.

What follows are compounds tested on B16 (assay: Induction of melanogenesis in mouse B16 2F2 cells assessed as intracellular melanin content after 3 days). Settings: B16, 72 h, read-out: ED50 (the source's name).
Format: functional
Method in brief: as §1
`C[C@H]1[C@H](C)CC[C@]2(C)CC[C@]3(C)C(=CC[C@@H]4[C@@]5(C)CC[C@H](O)C(C)(C)[C@@H]5CC[C@]43C)[C@H]12` gave an EC50 greater than 50 µM.
Work on `CC1(C)CC[C@]2(C)CC[C@]3(C)C(=CC[C@@H]4[C@@]5(C)CCC(=O)C(C)(C)[C@@H]5CC[C@]43C)[C@@H]2C1` yielded an EC50 greater than 50 µM.
Work on `C[C@H]1[C@H](C)CC[C@]2(C)CC[C@]3(C)C(=CC[C@@H]4[C@@]5(C)CCC(=O)C(C)(C)[C@@H]5CC[C@]43C)[C@H]12` yielded an EC50 greater than 50 µM.
Compound `C=C(C)[C@@H]1CC[C@]2(COC(C)=O)CC[C@]3(C)[C@H](CC[C@@H]4[C@@]5(C)CC[C@H](OC(C)=O)C(C)(C)[C@@H]5CC[C@]43C)[C@@H]12` [BETULIN DIACETATE] has an EC50 of 3.4 µM.
`C=C(C)[C@@H]1CC[C@]2(C=O)CC[C@]3(C)[C@H](CC[C@@H]4[C@@]5(C)CC[C@H](O)C(C)(C)[C@@H]5CC[C@]43C)[C@@H]12` [BETULINALDEHYDE] gave an EC50 of 3.3 µM.
`C=C(C)[C@@H]1CC[C@]2(C(=O)O)CC[C@]3(C)[C@H](CC[C@@H]4[C@@]5(C)CC[C@H](O)C(C)(C)[C@@H]5CC[C@]43C)[C@@H]12` [BETULINIC ACID] showed an EC50 of 4.1 µM.
`C=C(C)[C@@H]1CC[C@]2(CO)CC[C@]3(C)[C@H](CC[C@@H]4[C@@]5(C)CC[C@H](O)C(C)(C)[C@@H]5CC[C@]43C)[C@@H]12` [BETULIN] was tested, and the EC50 was 4.8 µM.
Work on `C=C(C)[C@@H]1CC[C@]2(C=O)CC[C@]3(C)[C@H](CC[C@@H]4[C@@]5(C)CCC(=O)C(C)(C)[C@@H]5CC[C@]43C)[C@@H]12` [BETULONAL] yielded an EC50 of 0.35 µM.
With `C=C(C)[C@@H]1CC[C@]2(CO)CC[C@]3(C)[C@H](CC[C@@H]4[C@@]5(C)CCC(=O)C(C)(C)[C@@H]5CC[C@]43C)[C@@H]12` [BETULONE] the EC50 was 0.19 µM.
`CC1(C)CC[C@]2(CO)CC[C@]3(C)C(=CC[C@@H]4[C@@]5(C)CC[C@H](O)C(C)(C)[C@@H]5CC[C@]43C)[C@@H]2C1` [ERYTHRODIOL] showed an EC50 greater than 50 µM.
With `C=C(C)[C@@H]1CC[C@]2(C)CC[C@]3(C)[C@H](CC[C@@H]4[C@@]5(C)CCC(=O)C(C)(C)[C@@H]5CC[C@]43C)[C@@H]12` [LUPENONE] the EC50 was 0.35 µM.
`C=C(C)[C@@H]1CC[C@]2(C)CC[C@]3(C)[C@H](CC[C@@H]4[C@@]5(C)CC[C@H](OC(C)=O)C(C)(C)[C@@H]5CC[C@]43C)[C@@H]12` [LUPENYL ACETATE] showed an EC50 of 7.5 µM.
`C=C(C)[C@@H]1CC[C@]2(C)CC[C@]3(C)[C@H](CC[C@@H]4[C@@]5(C)CC[C@H](O)C(C)(C)[C@@H]5CC[C@]43C)[C@@H]12` [LUPEOL] showed an EC50 of 9.9 µM.
Work on `C=C(C)[C@@H]1CC[C@]2(C(=O)OC)CC[C@]3(C)[C@H](CC[C@@H]4[C@@]5(C)CC[C@H](O)C(C)(C)[C@@H]5CC[C@]43C)[C@@H]12` [METHYL BETULINATE] yielded an EC50 of 2.5 µM.
Work on `C[C@H]1[C@H](C)CC[C@]2(CO)CC[C@]3(C)C(=CC[C@@H]4[C@@]5(C)CC[C@H](O)C(C)(C)[C@@H]5CC[C@]43C)[C@H]12` [UVAOL] yielded an EC50 greater than 50 µM.
`CC1(C)CC[C@]2(C)CC[C@]3(C)C(=CC[C@@H]4[C@@]5(C)CC[C@H](O)C(C)(C)[C@@H]5CC[C@]43C)[C@@H]2C1` [beta-AMYRIN] gave an EC50 greater than 50 µM.

What follows are compounds tested on B16 (assay: Growth inhibition of mouse B16 2F2 cells after 3 days). Settings: B16, 72 h.
Format: functional, cell-based
Method in brief: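 B16 2F2 melanoma subclone, 1 × 10^5 cells per 1 mL aliquot, exposed to a range of triterpene concentrations for 3 days. Viable cells counted as in earlier work. IC50 = concentration giving 50% growth inhibition.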
`C[C@H]1[C@H](C)CC[C@]2(C)CC[C@]3(C)C(=CC[C@@H]4[C@@]5(C)CC[C@H](O)C(C)(C)[C@@H]5CC[C@]43C)[C@H]12` gave an IC50 of 50 µM.
Work on `CC1(C)CC[C@]2(C)CC[C@]3(C)C(=CC[C@@H]4[C@@]5(C)CCC(=O)C(C)(C)[C@@H]5CC[C@]43C)[C@@H]2C1` yielded an IC50 of 38.7 µM.
Compound `C[C@H]1[C@H](C)CC[C@]2(C)CC[C@]3(C)C(=CC[C@@H]4[C@@]5(C)CCC(=O)C(C)(C)[C@@H]5CC[C@]43C)[C@H]12` has an IC50 of 40.3 µM.
In the case of `C=C(C)[C@@H]1CC[C@]2(COC(C)=O)CC[C@]3(C)[C@H](CC[C@@H]4[C@@]5(C)CC[C@H](OC(C)=O)C(C)(C)[C@@H]5CC[C@]43C)[C@@H]12` [BETULIN DIACETATE], the IC50 is reported as 36.8 µM.
For `C=C(C)[C@@H]1CC[C@]2(C=O)CC[C@]3(C)[C@H](CC[C@@H]4[C@@]5(C)CC[C@H](O)C(C)(C)[C@@H]5CC[C@]43C)[C@@H]12` [BETULINALDEHYDE], the IC50 was 6.4 µM.
In the case of `C=C(C)[C@@H]1CC[C@]2(C(=O)O)CC[C@]3(C)[C@H](CC[C@@H]4[C@@]5(C)CC[C@H](O)C(C)(C)[C@@H]5CC[C@]43C)[C@@H]12` [BETULINIC ACID], the IC50 is reported as 7.9 µM.
`C=C(C)[C@@H]1CC[C@]2(CO)CC[C@]3(C)[C@H](CC[C@@H]4[C@@]5(C)CC[C@H](O)C(C)(C)[C@@H]5CC[C@]43C)[C@@H]12` [BETULIN] showed an IC50 of 27.4 µM.
`C=C(C)[C@@H]1CC[C@]2(C=O)CC[C@]3(C)[C@H](CC[C@@H]4[C@@]5(C)CCC(=O)C(C)(C)[C@@H]5CC[C@]43C)[C@@H]12` [BETULONAL] showed an IC50 of 4.1 µM.
`C=C(C)[C@@H]1CC[C@]2(CO)CC[C@]3(C)[C@H](CC[C@@H]4[C@@]5(C)CCC(=O)C(C)(C)[C@@H]5CC[C@]43C)[C@@H]12` [BETULONE] gave an IC50 of 29.3 µM.
With `CC1(C)CC[C@]2(CO)CC[C@]3(C)C(=CC[C@@H]4[C@@]5(C)CC[C@H](O)C(C)(C)[C@@H]5CC[C@]43C)[C@@H]2C1` [ERYTHRODIOL] the IC50 was 33.4 µM.
Work on `C=C(C)[C@@H]1CC[C@]2(C)CC[C@]3(C)[C@H](CC[C@@H]4[C@@]5(C)CCC(=O)C(C)(C)[C@@H]5CC[C@]43C)[C@@H]12` [LUPENONE] yielded an IC50 of 25.4 µM.
With `C=C(C)[C@@H]1CC[C@]2(C)CC[C@]3(C)[C@H](CC[C@@H]4[C@@]5(C)CC[C@H](OC(C)=O)C(C)(C)[C@@H]5CC[C@]43C)[C@@H]12` [LUPENYL ACETATE] the IC50 was 22.7 µM.
For `C=C(C)[C@@H]1CC[C@]2(C)CC[C@]3(C)[C@H](CC[C@@H]4[C@@]5(C)CC[C@H](O)C(C)(C)[C@@H]5CC[C@]43C)[C@@H]12` [LUPEOL], the IC50 was 38 µM.
Work on `C=C(C)[C@@H]1CC[C@]2(C(=O)OC)CC[C@]3(C)[C@H](CC[C@@H]4[C@@]5(C)CC[C@H](O)C(C)(C)[C@@H]5CC[C@]43C)[C@@H]12` [METHYL BETULINATE] yielded an IC50 of 4.9 µM.
In the case of `CC1(C)CC[C@]2(C(=O)O)CC[C@]3(C)C(=CC[C@@H]4[C@@]5(C)CC[C@H](O)C(C)(C)[C@@H]5CC[C@]43C)[C@@H]2C1` [OLEANOLIC_ACID], the IC50 is reported as 4.8 µM.
`C[C@H]1[C@H](C)CC[C@]2(C(=O)O)CC[C@]3(C)C(=CC[C@@H]4[C@@]5(C)CC[C@H](O)C(C)(C)[C@@H]5CC[C@]43C)[C@H]12` [URSOLIC ACID] was tested, and the IC50 was 3.1 µM.
`C[C@H]1[C@H](C)CC[C@]2(CO)CC[C@]3(C)C(=CC[C@@H]4[C@@]5(C)CC[C@H](O)C(C)(C)[C@@H]5CC[C@]43C)[C@H]12` [UVAOL] was tested, and the IC50 was 46.8 µM.
With `CC1(C)CC[C@]2(C)CC[C@]3(C)C(=CC[C@@H]4[C@@]5(C)CC[C@H](O)C(C)(C)[C@@H]5CC[C@]43C)[C@@H]2C1` [beta-AMYRIN] the IC50 was 48.8 µM.
